One experiment has as its system SAOS-2. The experiment can be described thus: Induction of alkaline phosphatase expression in human Saos2 cells after 3 days by spectrophotometry. In kind it is cell-based. The settings on record: SAOS-2, 72 h.
Experiment [1] concerns Rattus norvegicus. The experiment can be described thus: Antiinflammatory activity in Sprague-Dawley rat assessed as carrageenan-induced paw edema at 30 mg/kg, po administered as a single dose 2 hrs before carrageenan challenge measured 4 hrs post carrageenan challenge by plethysmometry relative to control. In general terms: In the carrageenan paw model, swelling and tenderness develop within hours.

For experiment [2], the system named is MG-63. The experiment can be described thus: Induction of glutamine synthase expression in human MG63 cells after overnight incubation by spectrophotometry. In kind it is cell-based.
The test system of experiment [3] is Blood. The experiment can be described thus: Antiinflammatory activity in human whole blood assessed as inhibition of IL-1beta-induced IL-8 production after overnight incubation by ELISA. In kind it is functional, tissue-based. The essentials: (§1)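 Whole blood from two donors per experiment was collected into ACD-A. Compounds were added and the blood was incubated about 20 h at 37 °C under 5% CO2. Blood was then stimulated for 5 h with LPS (final 100 ng/mL, for TNFα) or IL-1β (final 10 ng/mL, for IL-8). Plasma TNFα or IL-8 was measured by ELISA. Efficacy was expressed as % of dexamethasone, and values are means of at least two experiments.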

Experiment [4] has as its system Blood. Description: Antiinflammatory activity in human whole blood assessed as inhibition of IL-1beta-induced IL-8 production after overnight incubation by ELISA relative to Dexamethasone. In kind it is functional. An outline of the steps:
as §1
On the technique in general: An ELISA detects its analyte on a solid surface through an enzyme-linked reagent.

Experiment [5] concerns Blood. The experiment can be described thus: Antiinflammatory activity in human whole blood assessed as inhibition of TNF-alpha-induced IL-8 production after overnight incubation by ELISA relative to dexamethasone. In kind it is functional.
The test system of experiment [6] is Blood. Description: Antiinflammatory activity in human whole blood assessed as inhibition of LPS-induced TNFalpha production after overnight incubation by ELISA. In kind it is functional, tissue-based. The essentials:
as §1

Experiment [7] deals with Blood. Description: Antiinflammatory activity in human whole blood assessed as inhibition of TNF-alpha-induced IL-8 production after overnight incubation by ELISA. The format is functional, tissue-based.
For experiment [8], the system named is Rattus norvegicus. Description: Antiinflammatory activity in Freund's complete adjuvant-induced Lewis rat arthritis model assessed as reduction in paw swelling at 5 mg/kg/day, po qd for 21 days. In kind it is functional, organism-based. The essentials:
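Male Lewis rats were inoculated with Mycobacterium butyricum in incomplete Freund's adjuvant. Oral dosing was daily and preventative, running from day 0 to day 21. Onset and progression of arthritis were followed, and ED50 was estimated from the dose response.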

Experiment [9] addresses T1, Mineralocorticoid receptor (Homo sapiens, UniProt P08235).
T1 sequence (P08235 whole entry): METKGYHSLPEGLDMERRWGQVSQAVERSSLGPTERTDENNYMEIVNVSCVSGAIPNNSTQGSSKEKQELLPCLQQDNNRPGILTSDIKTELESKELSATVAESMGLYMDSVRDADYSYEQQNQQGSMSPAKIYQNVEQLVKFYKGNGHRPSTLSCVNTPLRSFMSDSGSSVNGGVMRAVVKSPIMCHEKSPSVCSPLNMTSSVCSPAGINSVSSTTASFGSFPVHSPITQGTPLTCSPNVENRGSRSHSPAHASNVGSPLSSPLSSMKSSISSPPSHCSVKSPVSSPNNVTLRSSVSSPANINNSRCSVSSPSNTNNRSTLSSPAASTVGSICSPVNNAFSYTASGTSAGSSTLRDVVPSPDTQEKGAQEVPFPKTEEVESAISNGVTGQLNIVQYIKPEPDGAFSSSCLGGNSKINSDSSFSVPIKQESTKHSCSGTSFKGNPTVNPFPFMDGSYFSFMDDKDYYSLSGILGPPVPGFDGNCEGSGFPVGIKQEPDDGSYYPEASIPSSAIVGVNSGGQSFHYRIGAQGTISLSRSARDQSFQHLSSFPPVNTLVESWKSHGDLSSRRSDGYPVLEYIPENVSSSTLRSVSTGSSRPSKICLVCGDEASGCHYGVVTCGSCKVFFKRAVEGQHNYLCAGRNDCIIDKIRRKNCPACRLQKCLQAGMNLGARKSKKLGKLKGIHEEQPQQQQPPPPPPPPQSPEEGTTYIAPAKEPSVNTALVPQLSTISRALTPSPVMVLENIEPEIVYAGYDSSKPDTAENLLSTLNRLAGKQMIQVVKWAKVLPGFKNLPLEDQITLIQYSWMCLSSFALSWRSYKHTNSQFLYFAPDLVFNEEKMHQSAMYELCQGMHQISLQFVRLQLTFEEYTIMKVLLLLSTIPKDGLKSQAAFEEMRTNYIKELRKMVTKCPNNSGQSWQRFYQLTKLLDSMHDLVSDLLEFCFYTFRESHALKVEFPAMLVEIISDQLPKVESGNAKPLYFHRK
Description: Agonist activity at human mineralocorticoid receptor expressed in human A549 cells by fluorescence polarization assay. In kind it is functional, cell-based. For orientation: Polarisation of emitted light reports the rotation of a fluorescent probe.

Experiment [10] has as its system Blood. The experiment can be described thus: Antiinflammatory activity in human whole blood assessed as inhibition of LPS-induced TNFalpha production after overnight incubation by ELISA relative to Dexamethasone. The format is functional. The essentials: as §1
Experiment [11] relates to MG-63. Description: Induction of glutamine synthase expression in human MG63 cells after overnight incubation by spectrophotometry relative to prednisolone. The format is cell-based.

Calls of active or inactive are those of the source. No cut-off for these calls is given here.

The term Emax denotes the greatest response seen or fitted, relative to the assay's reference. The EC50 is the concentration needed to bring the measured effect to its halfway point. Turning to `C[C@]12C=CC(=O)C=C1CC[C@@H]1[C@@H]2[C@@H](O)C[C@@]2(C)[C@H]1CC[C@]2(O)C(=O)CO` [PREDNISOLONE], the Emax with SAOS-2 is 68%; in the experiment on MG-63 [11], 100%. Also, the level, % of control at 30 mg/kg with Rattus norvegicus [1] worked out at 49%. In addition, the EC50 in the experiment with MG-63 [2] was 0.019 µM; in the experiment with Blood [3], 0.104 µM; in the experiment on Blood [6], 0.089 µM; in the experiment with Blood [7] it was 0.124 µM; in experiment [9] it was 0.002 µM. Also, the Imax in the experiment with Blood [4], in the experiment with Blood [5] and in the experiment with Blood [10] was 94% in each case. Moreover, in the experiment on Rattus norvegicus [8], the result was Active.

The values above are taken from ChEMBL document CHEMBL1909630, “Azaxanthene based selective glucocorticoid receptor modulators: design, synthesis, and pharmacological evaluation of (S)-4-(5-(1-((1,3,4-thiadiazol-2-yl)amino)-2-methyl-1-oxopropan-2-yl)-5H-chromeno[2,3-b]pyridin-2-yl)-2-fluoro-N,N-dimethylbenzamide (BMS-776532) and its methylene homologue …” (J Med Chem, 2011).
